Source: ChEMBL document CHEMBL3085713, “Facile preparation of tetrahydro-5H-pyrido[1,2,3-de]-1,4-benzoxazines via reductive cyclization of 2-(8-quinolinyloxy)ethanones and their antioxidant activity” (Bioorg Med Chem Lett, 2013)

Tested on: not listed separately
Experiment: Antioxidant activity assessed as ABTS free radical scavenging activity after 3 mins by spectrophotometry
Format: functional
Outline: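 ABTS (2 mM stock in PBS, pH 7.4) reacted with 70 mM K2S2O8, left in dark at room temperature 15-16 h, then diluted with PBS to absorbance 0.70 ± 0.03 at 734 nm. Sample in DMSO (0.1 mL, range of concentrations) mixed with 1.9 mL radical solution; absorbance read at ambient temperature after 3 min, PBS blank. Scavenging % vs sample-free control; triplicate means; IC50 = concentration scavenging 50%.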

IC50 [µM]	SMILES
9.3	COc1cccc(C2COc3cccc4c3N2CCC4)c1 (stereo not given)
15.3	COc1ccccc1C1COc2cccc3c2N1CCC3 (stereo not given)
20.2	c1csc(C2COc3cccc4c3N2CCC4)c1 (stereo not given)
10	Nc1ccc(C2COc3cccc4c3N2CCC4)cc1 (stereo not given)
32.1	Cc1cc(C(C)(C)C)c(O)c(C(C)(C)C)c1 [BUTYLATED HYDROXYTOLUENE]
18.3	O=C1O[C@H]([C@@H](O)CO)C(O)=C1O [ASCORBIC ACID]
17.8	Nc1cccc(C2COc3cccc4c3N2CCC4)c1 (stereo not given)
62.4	CC1Oc2cccc3c2N(CCC3)C1c1ccccc1 (stereo not given)
26.7	COc1ccc(C2COc3cccc4c3N2CCC4)cc1 (stereo not given)
38.3	c1ccc(C2COc3cccc4c3N2CCC4)cc1 (stereo not given)
28.4	COc1ccc(C2COc3cccc4c3N2CCC4)cc1OC (stereo not given)
62.2	c1cc2c3c(c1)OCC(c1ccc4ccccc4c1)N3CCC2 (stereo not given)
48.4	Cc1ccc(C2COc3cccc4c3N2CCC4)cc1 (stereo not given)
52.4	c1cc2c3c(c1)OCC(c1cccc4ccccc14)N3CCC2 (stereo not given)
42.5	c1cc2c3c(c1)OCC(c1ccc4c(c1)OCO4)N3CCC2 (stereo not given)

Tested on: Radical scavenging activity
Experiment: Antioxidant activity assessed as DPPH free radical scavenging activity after 30 mins by spectrophotometry
Format: functional
Outline: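 Sample in DMSO (0.1 mL, range of concentrations) added to 1.9 mL of 0.004% (w/v) DPPH radical in ethanol; incubated at 37 °C, absorbance read at 517 nm after 30 min. Scavenging % = (A control − A test)/A control × 100, control lacking sample. Triplicate, means used; IC50 taken as concentration scavenging 50% of radicals.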

IC50 [µM]	SMILES
44.6	COc1cccc(C2COc3cccc4c3N2CCC4)c1 (stereo not given)
45.4	COc1ccccc1C1COc2cccc3c2N1CCC3 (stereo not given)
56.3	c1csc(C2COc3cccc4c3N2CCC4)c1 (stereo not given)
45	Nc1ccc(C2COc3cccc4c3N2CCC4)cc1 (stereo not given)
63.1	Cc1cc(C(C)(C)C)c(O)c(C(C)(C)C)c1 [BUTYLATED HYDROXYTOLUENE]
49.7	O=C1O[C@H]([C@@H](O)CO)C(O)=C1O [ASCORBIC ACID]
52.3	Nc1cccc(C2COc3cccc4c3N2CCC4)c1 (stereo not given)
95.4	CC1Oc2cccc3c2N(CCC3)C1c1ccccc1 (stereo not given)
64.5	COc1ccc(C2COc3cccc4c3N2CCC4)cc1 (stereo not given)
78.8	c1ccc(C2COc3cccc4c3N2CCC4)cc1 (stereo not given)
75.5	COc1ccc(C2COc3cccc4c3N2CCC4)cc1OC (stereo not given)
98.3	c1cc2c3c(c1)OCC(c1ccc4ccccc4c1)N3CCC2 (stereo not given)
98.4	Cc1ccc(C2COc3cccc4c3N2CCC4)cc1 (stereo not given)
75.2	c1cc2c3c(c1)OCC(c1cccc4ccccc14)N3CCC2 (stereo not given)
78.3	c1cc2c3c(c1)OCC(c1ccc4c(c1)OCO4)N3CCC2 (stereo not given)
